Assay results from paper PMC4404408 (Journal of acquired immune deficiency syndromes (1999), 2014).
Several values for one entry are separate records, joined by “and”; a condition that tells them apart may be missing. Equal entries are not always repeated. Where two headings read alike, the source gives them in different places.

Assays:
[1] = Phase I open-label drug interaction PK study, arm B
[2] = human, in vivo
[3] = Phase I open-label drug interaction PK study, arm A; conditions: for Cmax: in vivo
[4] = cited from earlier work
[5] = Fasting lipid profile, calculated LDL-C; assay type: in vivo, healthy adult HIV-1 seronegative volunteers
Summary of the method: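 Healthy HIV-seronegative volunteers aged 18–60 (BMI 18–25, ≥50 kg) took pitavastatin with observed dosing on day 4. They then took EFV 600 mg (arm A, night) or DRV/ritonavir 800/100 mg (arm B, morning) on days 5–14, plus pitavastatin 2 mg on days 15–18. Fasting serum total cholesterol, triglycerides and HDL were measured enzymatically on days 0, 4, 14 and 18, and LDL-C was calculated by the Friedewald equation.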

[6] = human, in vivo; remark: listed apart in the source
[7] = coadministered with pitavastatin vs DRV/r alone, nonsignificant
[8] = pitavastatin 4 mg daily with DRV/r 800/100 mg, healthy volunteers
[9] = pitavastatin 4 mg once daily and lopinavir/r 400/100 mg twice a day, healthy volunteers

## CC(C)CN(C[C@@H](O)[C@H](Cc1ccccc1)NC(=O)O[C@H]1CO[C@H]2OCC[C@H]21)S(=O)(=O)c1ccc(N)cc1 [DRV, darunavir]
[1]; [7]
  Increase in DRV mean AUC0-τ: 8% and < 10%
  Increase in DRV mean Cmax: 3% and < 10%
[1]; with pitavastatin, Fig. 3B
  DRV mean plasma concentrations, alone vs coadministered: remained similar

## O=C1Nc2ccc(Cl)cc2[C@@](C#CC2CC2)(C(F)(F)F)O1 [EFV, efavirenz]
[2]
  EFV AUC0-τ geometric mean ratio (90% CI): 0.90 (0.75 to 1.06)
  EFV mean plasma concentrations, alone vs coadministered: remained similar throughout the entire 24-hour PK period
[3]; EFV 600 mg with pitavastatin 2 mg, day 18, N=14
  EFV AUC0-τ, geometric mean: 44400 ng·h/mL
[3]; EFV only, day 14, N=14
  EFV Tmax, median (IQR): 2.0 (0.9 to 3.0) h
[3]; human
  Cmax: 3720 ng/mL
[3]; human, 600 mg
  Cmax: 4150 ng/mL
[3]; human, plasma, oral, 600 mg
  AUC: 49500 ng·h/mL
[3]; human, plasma, oral, EFV Tmax, median (IQR), EFV with pitavastatin, day 18, N=14
  Tmax: 1.5 h

## O=C(O)C[C@H](O)C[C@H](O)/C=C/c1c(C2CC2)nc2ccccc2c1-c1ccc(F)cc1 [Pitavastatin, pitavastatin]
[1]; with DRV/r, 24-hour PK period, Fig. 3A
  Pitavastatin mean plasma concentrations, alone vs coadministered: similar
[2]
  Pitavastatin Tmax, median (IQR): 2.0 (0.9 to 3.0) h
[4]; combined with ritonavir-boosted atazanavir
  Increase in pitavastatin AUC: 31%
[4]; lopinavir/ritonavir in combination with pitavastatin
  Safety of concomitant administration: safe and well tolerated
[4]; [8]
  Change in pitavastatin Cmax: minimal or no change
  Reduction in pitavastatin AUC0-τ: 26%
[4]; [9]
  Change of pitavastatin Cmax: unaffected
  Reduction of pitavastatin AUC: ~ 20%
[5]; day 0-4, pitavastatin only, arms A and B
  Change in mean LDL: decreased
[5]; day 14 to day 18, pitavastatin and either EFV or DRV/r
  Change in mean LDL: decreased

## O=C1C[C@H](O)C[C@@H](/C=C/c2c(C3CC3)nc3ccccc3c2-c2ccc(F)cc2)O1 [pitavastatin lactone]
[6]
  Pitavastatin lactone median Tmax: 2.0 h

## CC[C@H](C)C(=O)O[C@H]1C[C@H](O)C=C2C=C[C@H](C)[C@H](CC[C@@H](O)C[C@@H](O)CC(=O)O)[C@H]21 [pravastatin]
[4]; coadministered with EFV
  Decrease of statin AUC by EFV: 40%
[4]; coadministration with lopinavir/ritonavir
  Increase of pravastatin AUC: 33%
[4]; combined with nelfinavir or saquinavir
  Reduction of pravastatin exposure: about 50%
[4]; in the presence of DRV/r
  Increase of pravastatin AUC: 81%
